Experiments:
[1] = test system: PANC-1; test: Cytotoxicity against human PANC-1 cells assessed as maximum inhibition of cell viability upto 198 uM incubated for 72 hrs by MTS assay relative to control; assay type: functional; settings: up to 198 µM
Summary of the method: (§1)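 Cells seeded at 0.5 to 100 × 10^3 per well the day before drug addition, then exposed to compound for 72 h. MTS added afterwards, with a further 4 h at 37 °C, and absorbance read. Tested in duplicate at 9 serial 3.16-fold dilutions, top concentration 198 μM. MI% is the maximum inhibition of viability across the tested range.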

[2] = test system: PANC-1; test: Cytotoxicity against human PANC-1 cells assessed as inhibition of cell viability incubated for 72 hrs by MTS assay; assay type: functional, cell-based; settings: PANC-1, 72 h
Summary of the method: (§2)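 Cells seeded at 0.5 to 100 × 10^3 per well the day before treatment, then exposed for 72 h to 9 serial concentrations (3.16-fold dilutions, top 198 μM), in duplicate. MTS added for a final 4 h at 37 °C and absorbance read. IC50 is the concentration giving 50% loss of viability. MI% is the maximum inhibition over the tested range.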

[3] = test system: SK-MES-1; test: Cytotoxicity against human SK-MES-1 cells assessed as inhibition of cell viability incubated for 72 hrs by MTS assay; assay type: functional, cell-based; settings: SK-MES-1, 72 h; summary of the method: as §2
[4] = test system: MDA-MB-231; test: Cytotoxicity against human MDA-MB-231 cells assessed as inhibition of cell viability incubated for 72 hrs by MTS assay; assay type: functional, cell-based; settings: MDA-MB-231, 72 h; summary of the method: as §2
[5] = test system: COLO 205; test: Cytotoxicity against human COLO 205 cells assessed as maximum inhibition of cell viability upto 198 uM incubated for 72 hrs by MTS assay relative to control; assay type: functional; settings: up to 198 µM; summary of the method: as §1
[6] = test system: MIA PaCa-2; test: Cytotoxicity against human MIA PaCa-2 cells assessed as maximum inhibition of cell viability upto 198 uM incubated for 72 hrs by MTS assay relative to control; assay type: functional; settings: up to 198 µM; summary of the method: as §1
[7] = test system: HepG2; test: Cytotoxicity against human HepG2 cells assessed as inhibition of cell viability incubated for 72 hrs by MTS assay; assay type: functional, cell-based; settings: HepG2, 72 h; summary of the method: as §2
[8] = test system: PC-3; test: Cytotoxicity against human PC-3 cells assessed as inhibition of cell viability incubated for 72 hrs by MTS assay; assay type: functional, cell-based; settings: PC-3, 72 h; summary of the method: as §2
[9] = test system: PC-3; test: Cytotoxicity against human PC-3 cells assessed as maximum inhibition of cell viability upto 198 uM incubated for 72 hrs by MTS assay relative to control; assay type: functional; settings: up to 198 µM; summary of the method: as §1
[10] = Cytotoxicity against human T24/83 cells assessed as inhibition of cell viability incubated for 72 hrs by MTS assay; assay type: functional, cell-based; settings: T24/83, 72 h; summary of the method: as §2
[11] = test system: MDA-MB-231; test: Cytotoxicity against human MDA-MB-231 cells assessed as maximum inhibition of cell viability upto 198 uM incubated for 72 hrs by MTS assay relative to control; assay type: functional; settings: up to 198 µM; summary of the method: as §1
[12] = test system: RT112/84; test: Cytotoxicity against human RT112/84 cells assessed as maximum inhibition of cell viability upto 198 uM incubated for 72 hrs by MTS assay relative to control; assay type: functional; settings: up to 198 µM; summary of the method: as §1
[13] = test system: SK-MES-1; test: Cytotoxicity against human SK-MES-1 cells assessed as maximum inhibition of cell viability upto 198 uM incubated for 72 hrs by MTS assay relative to control; assay type: functional; settings: up to 198 µM; summary of the method: as §1
[14] = test system: HepG2; test: Cytotoxicity against human HepG2 cells assessed as maximum inhibition of cell viability upto 198 uM incubated for 72 hrs by MTS assay relative to control; assay type: functional; settings: up to 198 µM; summary of the method: as §1
[15] = test system: A2780; test: Cytotoxicity against human A2780 cells assessed as inhibition of cell viability incubated for 72 hrs by MTS assay; assay type: functional, cell-based; settings: A2780, 72 h; summary of the method: as §2
[16] = test system: MIA PaCa-2; test: Cytotoxicity against human MIA PaCa-2 cells assessed as inhibition of cell viability incubated for 72 hrs by MTS assay; assay type: functional, cell-based; settings: MIA PaCa-2, 72 h; summary of the method: as §2
[17] = test system: BXPC-3; test: Cytotoxicity against human BXPC-3 cells assessed as inhibition of cell viability incubated for 72 hrs by MTS assay; assay type: functional, cell-based; settings: BXPC-3, 72 h; summary of the method: as §2
[18] = test system: BXPC-3; test: Cytotoxicity against human BXPC-3 cells assessed as maximum inhibition of cell viability upto 198 uM incubated for 72 hrs by MTS assay relative to control; assay type: functional; settings: up to 198 µM; summary of the method: as §1
[19] = test system: RT112/84; test: Cytotoxicity against human RT112/84 cells assessed as inhibition of cell viability incubated for 72 hrs by MTS assay; assay type: functional, cell-based; settings: RT112/84, 72 h; summary of the method: as §2
[20] = test system: OVCAR-3; test: Cytotoxicity against human OVCAR-3 cells assessed as inhibition of cell viability incubated for 72 hrs by MTS assay; assay type: functional, cell-based; settings: OVCAR-3, 72 h; summary of the method: as §2
[21] = test system: HT-29; test: Cytotoxicity against human HT-29 cells assessed as maximum inhibition of cell viability upto 198 uM incubated for 72 hrs by MTS assay relative to control; assay type: functional; settings: up to 198 µM; summary of the method: as §1
[22] = test system: OVCAR-3; test: Cytotoxicity against human OVCAR-3 cells assessed as maximum inhibition of cell viability upto 198 uM incubated for 72 hrs by MTS assay relative to control; assay type: functional; settings: up to 198 µM; summary of the method: as §1
[23] = test system: A2780; test: Cytotoxicity against human A2780 cells assessed as maximum inhibition of cell viability upto 198 uM incubated for 72 hrs by MTS assay relative to control; assay type: functional; settings: up to 198 µM; summary of the method: as §1
[24] = test system: COLO 205; test: Cytotoxicity against human COLO 205 cells assessed as inhibition of cell viability incubated for 72 hrs by MTS assay; assay type: functional, cell-based; settings: COLO 205, 72 h; summary of the method: as §2
[25] = test system: HT-29; test: Cytotoxicity against human HT-29 cells assessed as inhibition of cell viability incubated for 72 hrs by MTS assay; assay type: functional, cell-based; settings: HT-29, 72 h; summary of the method: as §2

Nc1ccn([C@@H]2O[C@H](CO)[C@@H](O)C2(F)F)c(=O)n1 [GEMCITABINE]
Imax [1]: 43%
IC50 [2]: 680 nM
IC50 [3]: 1220 nM
IC50 [4]: 3700 nM
Imax [5]: 86%
Imax [6]: 68%
IC50 [7]: 16700 nM
IC50 [8]: 460 nM
Imax [9]: 61%
IC50 [10]: < 20 nM
Imax [11]: 74%
Imax [12]: 88%
Imax [13]: 88%
Imax [14]: 53%
IC50 [15]: 320 nM
IC50 [16]: 40 nM
IC50 [17]: 1810 nM
Imax [18]: 79%
IC50 [19]: 1220 nM
IC50 [20]: 67200 nM
Imax [21]: 64%
Imax [22]: 35%
Imax [23]: 85%
IC50 [24]: 110 nM
IC50 [25]: 70 nM
